Results: ChEMBL document CHEMBL1149559, “Synthesis and evaluation of amphiphilic cationic quinine-derived for antibacterial activity against methicillin-resistant Staphylococcus aureus” (Bioorg Med Chem Lett, 2007)
Converted amounts (≈) assume the structure as drawn. One block for each molecule: values may come before it. The source made the active and inactive calls. No cut-off for these calls is given here.

Key:
[1] = test system: Staphylococcus aureus; experiment: Antibacterial activity against methicillin-resistant Staphylococcus aureus CMAH 0515 by disk diffusion method; format: functional
[2] = test system: Staphylococcus aureus; experiment: Antibacterial activity against methicillin-resistant Staphylococcus aureus CMAH 0430 by disk diffusion method; format: functional
[3] = test system: Bacillus subtilis; experiment: Antibacterial activity against Bacillus subtilis ATCC 6633 by broth microdilution method; format: functional
How it was run: (§1)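 MIC and MBC by broth microdilution following NCCLS recommendations; values given in µg/mL.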

[4] = test system: Pseudomonas aeruginosa; experiment: Antibacterial activity against Pseudomonas aeruginosa ATCC 27853 by broth microdilution method; format: functional; how it was run: as §1
[5] = test system: Micrococcus luteus; experiment: Antibacterial activity against Micrococcus luteus CMCC(B)28001 by broth microdilution method; format: functional; how it was run: as §1
[6] = Toxicity in human erythrocytes assessed as hemolytic activity at 500 ug/ml after 1 hr; format: cell-based, Erythrocyte; conditions: read-out: Activity
How it was run: (§2)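 Human heparinised erythrocytes, PBS-washed, were used at about 1.0 × 10^9 cells/mL and mixed 1:1 with compound (1-2000 µg/mL) for 1 h at 37 °C. After centrifugation, supernatant OD540 was read. PBS set 0% lysis and 0.1% Triton X-100 set 100% lysis. Triplicates, confirmed in three independent experiments.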

[7] = test system: Staphylococcus aureus; experiment: Antibacterial activity against methicillin-resistant Staphylococcus aureus CMAH 0515 by broth microdilution method; format: functional; how it was run: as §1
[8] = test system: Staphylococcus aureus; experiment: Antibacterial activity against methicillin-susceptible Staphylococcus aureus ATCC 25923 by broth microdilution method; format: functional; how it was run: as §1
[9] = test system: Staphylococcus aureus; experiment: Antibacterial activity against Staphylococcus aureus by disk diffusion method; format: functional
[10] = test system: Staphylococcus aureus; experiment: Antibacterial activity against methicillin-resistant Staphylococcus aureus CMAH 0504 at 30 ug/ml by disk diffusion method; format: functional; conditions: read-out: IZ
[11] = Toxicity in human erythrocytes assessed as hemolytic activity at 1000 ug/ml after 1 hr; format: cell-based, Erythrocyte; conditions: read-out: Activity; how it was run: as §2
[12] = Toxicity in human erythrocytes assessed as hemolytic activity at 2000 ug/ml after 1 hr; format: cell-based, Erythrocyte; conditions: read-out: Activity; how it was run: as §2
[13] = test system: Escherichia coli; experiment: Antibacterial activity against Escherichia coli ATCC 25922 by broth microdilution method; format: functional; how it was run: as §1
[14] = Toxicity in human erythrocytes assessed as hemolytic activity at 250 ug/ml after 1 hr; format: cell-based, Erythrocyte; conditions: read-out: Activity; how it was run: as §2
[15] = test system: Staphylococcus aureus; experiment: Antibacterial activity against methicillin-resistant Staphylococcus aureus CMAH 0430 by broth microdilution method; format: functional; how it was run: as §1
[16] = test system: Staphylococcus aureus; experiment: Antibacterial activity against methicillin-resistant Staphylococcus aureus CMAH 0504 by broth microdilution method; format: functional; how it was run: as §1
[17] = test system: Staphylococcus aureus; experiment: Antibacterial activity against methicillin-resistant Staphylococcus aureus CMAH 0504 at 10 ug/ml after 20 to 30 mins; format: functional, organism-based
How it was run: (§3)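 Time-kill assay. Mid-log cultures were diluted in Mueller–Hinton broth to a final inoculum of 3-5 × 10^5 cells/mL and incubated at 30 °C with 5, 10, 15 µg/mL (S. aureus ATCC 25923) or 2.5, 5, 10 µg/mL (MRSA CMAH 0504), alongside a drug-free growth control. Samples were washed, plated on MH agar and incubated 24 h at 30 °C for colony counts. Three independent experiments, each in triplicate.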

[18] = test system: Staphylococcus aureus; experiment: Antibacterial activity against methicillin-susceptible Staphylococcus aureus ATCC 25923 at 15 ug/ml after 40 mins; format: functional, organism-based; how it was run: as §3

Compound: C=CC1C[N+]2(CC(=O)c3ccc(Br)cc3)CCC1CC2[C@H](O)c1ccnc2ccc(OC)cc12.[Br-] (stereo partly specified)
inhibition zone (IZ) [1]: 22 mm
inhibition zone (IZ) [2]: 23 mm
MBC [3]: 6.25 µg/mL
MIC [3]: 3.13 µg/mL
MIC [4]: 100 µg/mL
MBC [5]: 6.25 µg/mL
MIC [5]: 6.25 µg/mL
hemolysis at 1 h, 500 ug/ml [6]: 0%
MBC [7]: 6.25 µg/mL
MIC [7]: 3.13 µg/mL
MBC [8]: 6.25 µg/mL
MIC [8]: 3.13 µg/mL
inhibition zone (IZ) [9]: 24 mm
zone of inhibition at 30 µg/mL [10]: 22 mm
hemolysis at 1 h, 1000 ug/ml [11]: 7%
hemolysis at 1 h, 2000 ug/ml [12]: 25%
MIC [13]: 100 µg/mL
hemolysis at 1 h, 250 ug/ml [14]: 0%
MBC [15]: 6.25 µg/mL
MIC [15]: 3.13 µg/mL
MBC [16]: 12.5 µg/mL
MIC [16]: 6.25 µg/mL

Compound: C=CC1C[N+]2(CC(=O)c3ccc([N+](=O)[O-])cc3)CCC1CC2[C@H](O)c1ccnc2ccc(OC)cc12.[Br-] (stereo partly specified)
MBC [3]: 50 µg/mL
MIC [3]: 25 µg/mL
MBC [5]: 50 µg/mL
MIC [5]: 25 µg/mL
hemolysis at 1 h, 500 ug/ml [6]: 0%
MBC [7]: 50 µg/mL
MIC [7]: 50 µg/mL
MBC [8]: 50 µg/mL
MIC [8]: 25 µg/mL
hemolysis at 1 h, 1000 ug/ml [11]: 0%
hemolysis at 1 h, 2000 ug/ml [12]: 0%
hemolysis at 1 h, 250 ug/ml [14]: 0%
MBC [15]: 50 µg/mL
MIC [15]: 50 µg/mL
MBC [16]: 50 µg/mL
MIC [16]: 50 µg/mL

Compound: O=C(N[C@H](CO)[C@H](O)c1ccc([N+](=O)[O-])cc1)C(Cl)Cl [CHLORAMPHENICOL]
inhibition zone (IZ) [1]: 27 mm
inhibition zone (IZ) [2]: 27 mm
inhibition zone (IZ) [9]: 32 mm
zone of inhibition at 30 µg/mL [10]: 26 mm

Compound: CCC(=O)O[C@@H]1CC(=O)O[C@H](C)C/C=C/C=C/[C@H](O)[C@H](C)C[C@H](CC=O)[C@H](O[C@@H]2O[C@H](C)[C@@H](O[C@H]3C[C@@](C)(O)[C@@H](OC(=O)CC)[C@H](C)O3)[C@H](N(C)C)[C@H]2O)[C@H]1OC [MIDECAMYCIN]
inhibition zone (IZ) [9]: 27 mm

Compound: C=C[C@H]1C[N@@]2CC[C@H]1C[C@H]2[C@H](O)c1ccnc2ccc(OC)cc12 [QUININE]
hemolysis at 1 h, 500 ug/ml [6]: 0%
hemolysis at 1 h, 1000 ug/ml [11]: 0%
hemolysis at 1 h, 2000 ug/ml [12]: 0%
hemolysis at 1 h, 250 ug/ml [14]: 0%

Compound: Cc1nnc(SCC2=C(C(=O)O)N3C(=O)[C@@H](NC(=O)Cn4cnnn4)[C@H]3SC2)s1 [CEFAZOLIN]
inhibition zone (IZ) [2]: 2 mm
inhibition zone (IZ) [9]: 30 mm

MIC [3]: 6.25 µg/mL (≈ 12.9 µM)
MIC [5]: 0.39 µg/mL (≈ 0.805 µM)
MIC [8]: 0.39 µg/mL (≈ 0.805 µM)
MIC [13]: 0.39 µg/mL (≈ 0.805 µM)
Compound: NC[C@H]1O[C@H](O[C@H]2[C@H](O)[C@@H](O[C@H]3O[C@H](CO)[C@@H](O)[C@H](N)[C@H]3O)[C@H](N)C[C@@H]2N)[C@H](O)[C@@H](O)[C@@H]1O [KANAMYCIN]
MBC [3]: 6.25 µg/mL (≈ 12.9 µM)
MBC [5]: 0.39 µg/mL (≈ 0.805 µM)
MBC [8]: 0.78 µg/mL (≈ 1.61 µM)
inhibition zone (IZ) [9]: 28 mm
MBC [13]: 0.39 µg/mL (≈ 0.805 µM)

Compound: CN[C@H](CC(C)C)C(=O)N[C@H]1C(=O)N[C@@H](CC(N)=O)C(=O)N[C@H]2C(=O)N[C@H]3C(=O)N[C@H](C(=O)N[C@H](C(=O)O)c4cc(O)cc(O)c4-c4cc3ccc4O)[C@H](O)c3ccc(c(Cl)c3)Oc3cc2cc(c3O[C@@H]2O[C@H](CO)[C@@H](O)[C@H](O)[C@H]2O[C@H]2C[C@](C)(N)[C@H](O)[C@H](C)O2)Oc2ccc(cc2Cl)[C@H]1O [VANCOMYCIN]
inhibition zone (IZ) [1]: 24 mm
inhibition zone (IZ) [2]: 24 mm
inhibition zone (IZ) [9]: 23 mm
zone of inhibition at 30 µg/mL [10]: 22 mm

Compound: CN(C)[C@@H]1C(O)=C(C(N)=O)C(=O)[C@@]2(O)C(O)=C3C(=O)c4c(O)cccc4[C@@](C)(O)[C@H]3C[C@@H]12 [TETRACYCLINE]
inhibition zone (IZ) [1]: 17 mm
inhibition zone (IZ) [2]: 15 mm
inhibition zone (IZ) [9]: 14 mm
zone of inhibition at 30 µg/mL [10]: 17 mm

Compound: C=CC1C[N+]2(CC(=O)c3ccc(OC)cc3)CCC1CC2[C@H](O)c1ccnc2ccc(OC)cc12.[Br-] (stereo partly specified)
MBC [3]: 25 µg/mL
MIC [3]: 12.5 µg/mL
MBC [5]: 12.5 µg/mL
MIC [5]: 12.5 µg/mL
hemolysis at 1 h, 500 ug/ml [6]: 0%
MBC [7]: 50 µg/mL
MIC [7]: 25 µg/mL
MBC [8]: 12.5 µg/mL
MIC [8]: 12.5 µg/mL
hemolysis at 1 h, 1000 ug/ml [11]: 0%
hemolysis at 1 h, 2000 ug/ml [12]: 0%
hemolysis at 1 h, 250 ug/ml [14]: 0%
MBC [15]: 50 µg/mL
MIC [15]: 25 µg/mL
MBC [16]: 50 µg/mL
MIC [16]: 25 µg/mL

Compound: CC1(C)S[C@@H]2[C@H](NC(=O)[C@H](N)c3ccccc3)C(=O)N2[C@H]1C(=O)O [AMPICILLIN]
MBC [3]: 0.39 µg/mL (≈ 1.12 µM)
MIC [3]: 0.39 µg/mL (≈ 1.12 µM)
MBC [5]: 0.78 µg/mL (≈ 2.23 µM)
MIC [5]: 0.39 µg/mL (≈ 1.12 µM)
MBC [8]: 0.78 µg/mL (≈ 2.23 µM)
MIC [8]: 0.39 µg/mL (≈ 1.12 µM)
inhibition zone (IZ) [9]: 34 mm
MBC [13]: 100 µg/mL (≈ 286 µM)
MIC [13]: 50 µg/mL (≈ 143 µM)

Compound: C=CC1C[N+]2(CC(=O)c3ccc(Cl)cc3)CCC1CC2[C@H](O)c1ccnc2ccc(OC)cc12 (stereo partly specified)
Activity [7]: inactive
Activity [8]: inactive
Activity [15]: inactive
Activity [16]: inactive

Compound: C[C@H]1COc2c(N3CCN(C)CC3)c(F)cc3c(=O)c(C(=O)O)cn1c23.C[C@H]1COc2c(N3CCN(C)CC3)c(F)cc3c(=O)c(C(=O)O)cn1c23.O [LEVOFLOXACIN]
inhibition zone (IZ) [9]: 32 mm

Compound: C=CC1C[N+]2(CC(=O)c3cccc4ccccc34)CCC1CC2[C@H](O)c1ccnc2ccc(OC)cc12.[Br-] (stereo partly specified)
inhibition zone (IZ) [1]: 25 mm
inhibition zone (IZ) [2]: 26 mm
MBC [3]: 6.25 µg/mL
MIC [3]: 3.13 µg/mL
MIC [4]: 100 µg/mL
MBC [5]: 3.13 µg/mL
MIC [5]: 3.13 µg/mL
hemolysis at 1 h, 500 ug/ml [6]: 9%
MBC [7]: 1.56 µg/mL
MIC [7]: 0.39 µg/mL
MBC [8]: 3.13 µg/mL
MIC [8]: 1.56 µg/mL
inhibition zone (IZ) [9]: 26 mm
zone of inhibition at 30 µg/mL [10]: 23 mm
hemolysis at 1 h, 1000 ug/ml [11]: 17%
Activity [17]: Active
hemolysis at 1 h, 2000 ug/ml [12]: 55%
MBC [13]: 100 µg/mL
MIC [13]: 50 µg/mL
Activity [18]: inactive
hemolysis at 1 h, 250 ug/ml [14]: 0%
MBC [15]: 1.56 µg/mL
MIC [15]: 0.39 µg/mL
MBC [16]: 1.56 µg/mL
MIC [16]: 0.78 µg/mL

Compound: C=CC1C[N+]2(CC(=O)c3ccccc3)CCC1CC2[C@H](O)c1ccnc2ccc(OC)cc12.[Br-] (stereo partly specified)
MBC [3]: 25 µg/mL
MIC [3]: 25 µg/mL
MBC [5]: 12.5 µg/mL
MIC [5]: 6.3 µg/mL
hemolysis at 1 h, 500 ug/ml [6]: 0%
MBC [7]: 25 µg/mL
MIC [7]: 12.5 µg/mL
MBC [8]: 25 µg/mL
MIC [8]: 12.5 µg/mL
hemolysis at 1 h, 1000 ug/ml [11]: 0%
hemolysis at 1 h, 2000 ug/ml [12]: 5%
hemolysis at 1 h, 250 ug/ml [14]: 0%
MBC [15]: 25 µg/mL
MIC [15]: 12.5 µg/mL
MBC [16]: 25 µg/mL
MIC [16]: 12.5 µg/mL

Compound: C=C[C@H]1CN2CC[C@H]1C[C@H]2[C@H](O)c1ccnc2ccc(OC)cc12
Activity [7]: inactive
Activity [8]: inactive
Activity [15]: inactive
Activity [16]: inactive
